Assay results: ChEMBL document CHEMBL1142419, “Antimycobacterial activities of novel 2-(sub)-3-fluoro/nitro-5,12-dihydro-5-oxobenzothiazolo[3,2-a]quinoline-6-carboxylic acid” (Bioorg Med Chem, 2008)
≈ marks a conversion by molar mass, not a printed value.

test system: Mycobacterium tuberculosis; experiment: Antimycobacterial activity against multidrug-resistant Mycobacterium tuberculosis by agar dilution method; assay type: functional
Method in brief: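 MIC by agar dilution on Middlebrook 7H11 agar supplemented with OADC, following an NCCLS-like procedure, run in duplicate. The MDR-TB clinical isolate was resistant to isoniazid, rifampicin, ethambutol and ofloxacin.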

`COc1cc2c(cc1OC)CN(c1cc3c(cc1F)c(=O)c(C(=O)O)c1sc4ccccc4n13)CC2` and `COc1cc2c(cc1OC)CN(c1cc3c(cc1[N+](=O)[O-])c(=O)c(C(=O)O)c1sc4ccccc4n13)CC2` are within 1.5-fold of each other in MIC: 3.09 µM (≈ 1.56 µg/mL) for the first, 2.93 µM (≈ 1.56 µg/mL) for the second.

Going from `CC(C)(C)OC(=O)NC1C2CN(c3cc4c(cc3[N+](=O)[O-])c(=O)c(C(=O)O)c3sc5ccccc5n34)CC21` (centres undefined) to `CC(C)(C)OC(=O)NC1C2CN(c3cc4c(cc3F)c(=O)c(C(=O)O)c3sc5ccccc5n34)CC21` (centres undefined), the MIC falls from 0.73 µM (≈ 0.392 µg/mL) to 0.18 µM (≈ 0.0917 µg/mL) (4.1-fold).

First: O=C(O)c1c(=O)c2cc(F)c(N3CCC(n4c(=O)[nH]c5cc(Cl)ccc54)CC3)cc2n2c1sc1ccccc12
Second: O=C(O)c1c(=O)c2cc(F)c(N3CCC(O)(c4ccc(Cl)cc4)CC3)cc2n2c1sc1ccccc12
The MIC of the first is 15-fold higher: 5.56 µM (≈ 3.13 µg/mL) for the first, 0.36 µM (≈ 0.188 µg/mL) for the second.

Compared with `O=C(O)c1c(=O)c2cc(F)c(N3CCN(C(c4ccccc4)c4ccc(Cl)cc4)CC3)cc2n2c1sc1ccccc12` (centres undefined), `O=C(O)c1c(=O)c2cc(F)c(N3CCN(C(=O)C4COc5ccccc5O4)CC3)cc2n2c1sc1ccccc12` (centres undefined) is 8.6-fold higher in MIC: 0.65 µM (≈ 0.389 µg/mL) for the first, 5.59 µM (≈ 3.13 µg/mL) for the second.

`O=C(O)c1c(=O)c2cc(F)c(N3CCN(Cc4ccc5c(c4)OCO5)CC3)cc2n2c1sc1ccccc12` and `O=C(O)c1c(=O)c2cc(F)c(N3CCSCC3)cc2n2c1sc1ccccc12` are within 1.5-fold of each other in MIC: 5.89 µM (≈ 3.13 µg/mL) for the first, 7.55 µM (≈ 3.13 µg/mL) for the second.

First: O=C(O)c1c(=O)c2cc([N+](=O)[O-])c(N3CCC(N4CCCCC4)CC3)cc2n2c1sc1ccccc12
Second: O=C(O)c1c(=O)c2cc(F)c(N3CCC(N4CCCCC4)CC3)cc2n2c1sc1ccccc12
The MIC of the first is 8.1-fold higher: 1.54 µM (≈ 0.78 µg/mL) for the first, 0.19 µM (≈ 0.0911 µg/mL) for the second.

Compared with `NNC(=O)c1ccncc1` [ISONIAZID], `O=C(O)c1cn2c(n1)CN(c1cc3c(cc1F)c(=O)c(C(=O)O)c1sc4ccccc4n13)CC2` is 120-fold lower in MIC: 45.6 µM (≈ 6.25 µg/mL) for the first, 0.39 µM (≈ 0.187 µg/mL) for the second.

Going from `O=C(O)c1c(=O)c2cc([N+](=O)[O-])c(N3CCC(O)(c4ccc(Cl)cc4)CC3)cc2n2c1sc1ccccc12` to `O=C(O)c1c(=O)c2cc([N+](=O)[O-])c(N3CCC4(CC3)OCCO4)cc2n2c1sc1ccccc12`, the MIC falls from 2.84 µM (≈ 1.56 µg/mL) to 0.39 µM (≈ 0.188 µg/mL) (7.3-fold).

Going from `COc1c(N2CCNC(C)C2)c(F)cc2c(=O)c(C(=O)O)cn(C3CC3)c12` (centres undefined) [GATIFLOXACIN] to `CCN(CC)C(=O)C1CCCN(c2cc3c(cc2F)c(=O)c(C(=O)O)c2sc4ccccc4n23)C1` (centres undefined), the MIC falls from 8.34 µM (≈ 3.13 µg/mL) to 0.08 µM (≈ 0.0396 µg/mL) (100-fold).

`CCN(CC)C(=O)C1CCCN(c2cc3c(cc2[N+](=O)[O-])c(=O)c(C(=O)O)c2sc4ccccc4n23)C1` (centres undefined) and `O=C(O)c1cn2c(n1)CN(c1cc3c(cc1[N+](=O)[O-])c(=O)c(C(=O)O)c1sc4ccccc4n13)CC2` are within 1.5-fold of each other in MIC: 0.75 µM (≈ 0.392 µg/mL) for the first, 0.77 µM (≈ 0.389 µg/mL) for the second.

First: CC(C)(C)NC(=O)C1c2ccccc2CCN1c1cc2c(cc1[N+](=O)[O-])c(=O)c(C(=O)O)c1sc3ccccc3n12 (centres undefined)
Second: CC(C)(C)NC(=O)C1c2ccccc2CCN1c1cc2c(cc1F)c(=O)c(C(=O)O)c1sc3ccccc3n12 (centres undefined)
The MIC of the first is 3.8-fold higher: 5.49 µM (≈ 3.13 µg/mL) for the first, 1.43 µM (≈ 0.777 µg/mL) for the second.

Compared with `Cc1onc(-c2c(F)cccc2F)c1C(=O)N1CCN(c2cc3c(cc2F)c(=O)c(C(=O)O)c2sc4ccccc4n23)CC1`, `O=C(O)c1c(=O)c2cc(F)c(N3CCC4(CC3)OCCO4)cc2n2c1sc1ccccc12` is 5.9-fold lower in MIC: 5.06 µM (≈ 3.13 µg/mL) for the first, 0.86 µM (≈ 0.391 µg/mL) for the second.
